Data as given in ChEMBL document CHEMBL2311465, “Synthesis of novel naphthoquinone aliphatic amides and esters and their anticancer evaluation” (Eur J Med Chem, 2013).
The source made the active and inactive calls. No cut-off for these calls is given here.

Key:
KB = assay: Cytotoxicity against human KB cells after 3 days by resazurin microplate assay; format: functional, cell-based; conditions: 72 h
Procedure, shortened: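 KB cells (ATCC CCL-17) harvested in log phase and diluted to 7 × 10^4 cells/mL, then added to samples diluted in 0.5% DMSO. Incubated 3 days at 37 °C, 5% CO2, then resazurin added and plates held 4 h at 37 °C. Fluorescence read at ex 530/em 590 nm. IC50 fitted from 6 two-fold serial concentrations; six replicate experiments.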

Vero = assay: Cytotoxicity against african geen monkey Vero cells after 4 days by GFP reporter assay; format: cell-based, Chlorocebus sabaeus
Procedure, shortened: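 Vero cells (GFP-expressing, grown with geneticin at 37 °C, 5% CO2) added to test compounds diluted in 0.5% DMSO and incubated 4 days at 37 °C, 5% CO2. Bottom-read fluorescence at ex 485/em 535 nm; day-0 background subtracted from the day-4 signal. Typical values from six replicate experiments.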

[1] = biological target: DNA topoisomerase 2-alpha (Homo sapiens) (UniProt P11388); assay: Inhibition of human topoisomerase 2-alpha-mediated decatenation of kinetoplast DNA at 50 uM after 1 hr by agarose gel electrophoretic analysis
Procedure, shortened: (§1)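 kDNA (60 ng) incubated with 2 units of human TopoIIα, with or without compound, for 1 h at 37 °C. Buffer: 50 mM Tris-Cl pH 8.0, 150 mM NaCl, 10 mM MgCl2, 0.5 mM dithiothreitol, 2 mM ATP. Decatenation judged by presence or absence of enzyme activity.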

[2] = biological target: DNA topoisomerase 2-alpha (Homo sapiens) (UniProt P11388); assay: Inhibition of human topoisomerase 2-alpha-mediated decatenation of kinetoplast DNA at 5 uM after 1 hr by agarose gel electrophoretic analysis; procedure, shortened: as §1
[3] = biological target: DNA topoisomerase 2-alpha (Homo sapiens) (UniProt P11388); assay: Inhibition of human topoisomerase 2-alpha-mediated decatenation of kinetoplast DNA at 10 to 20 uM after 1 hr by agarose gel electrophoretic analysis; procedure, shortened: as §1
[4] = Chlorocebus sabaeus, Vero, 96 h, read-out: IC50

Chain of DNA topoisomerase 2-alpha (Homo sapiens) (P11388 whole entry): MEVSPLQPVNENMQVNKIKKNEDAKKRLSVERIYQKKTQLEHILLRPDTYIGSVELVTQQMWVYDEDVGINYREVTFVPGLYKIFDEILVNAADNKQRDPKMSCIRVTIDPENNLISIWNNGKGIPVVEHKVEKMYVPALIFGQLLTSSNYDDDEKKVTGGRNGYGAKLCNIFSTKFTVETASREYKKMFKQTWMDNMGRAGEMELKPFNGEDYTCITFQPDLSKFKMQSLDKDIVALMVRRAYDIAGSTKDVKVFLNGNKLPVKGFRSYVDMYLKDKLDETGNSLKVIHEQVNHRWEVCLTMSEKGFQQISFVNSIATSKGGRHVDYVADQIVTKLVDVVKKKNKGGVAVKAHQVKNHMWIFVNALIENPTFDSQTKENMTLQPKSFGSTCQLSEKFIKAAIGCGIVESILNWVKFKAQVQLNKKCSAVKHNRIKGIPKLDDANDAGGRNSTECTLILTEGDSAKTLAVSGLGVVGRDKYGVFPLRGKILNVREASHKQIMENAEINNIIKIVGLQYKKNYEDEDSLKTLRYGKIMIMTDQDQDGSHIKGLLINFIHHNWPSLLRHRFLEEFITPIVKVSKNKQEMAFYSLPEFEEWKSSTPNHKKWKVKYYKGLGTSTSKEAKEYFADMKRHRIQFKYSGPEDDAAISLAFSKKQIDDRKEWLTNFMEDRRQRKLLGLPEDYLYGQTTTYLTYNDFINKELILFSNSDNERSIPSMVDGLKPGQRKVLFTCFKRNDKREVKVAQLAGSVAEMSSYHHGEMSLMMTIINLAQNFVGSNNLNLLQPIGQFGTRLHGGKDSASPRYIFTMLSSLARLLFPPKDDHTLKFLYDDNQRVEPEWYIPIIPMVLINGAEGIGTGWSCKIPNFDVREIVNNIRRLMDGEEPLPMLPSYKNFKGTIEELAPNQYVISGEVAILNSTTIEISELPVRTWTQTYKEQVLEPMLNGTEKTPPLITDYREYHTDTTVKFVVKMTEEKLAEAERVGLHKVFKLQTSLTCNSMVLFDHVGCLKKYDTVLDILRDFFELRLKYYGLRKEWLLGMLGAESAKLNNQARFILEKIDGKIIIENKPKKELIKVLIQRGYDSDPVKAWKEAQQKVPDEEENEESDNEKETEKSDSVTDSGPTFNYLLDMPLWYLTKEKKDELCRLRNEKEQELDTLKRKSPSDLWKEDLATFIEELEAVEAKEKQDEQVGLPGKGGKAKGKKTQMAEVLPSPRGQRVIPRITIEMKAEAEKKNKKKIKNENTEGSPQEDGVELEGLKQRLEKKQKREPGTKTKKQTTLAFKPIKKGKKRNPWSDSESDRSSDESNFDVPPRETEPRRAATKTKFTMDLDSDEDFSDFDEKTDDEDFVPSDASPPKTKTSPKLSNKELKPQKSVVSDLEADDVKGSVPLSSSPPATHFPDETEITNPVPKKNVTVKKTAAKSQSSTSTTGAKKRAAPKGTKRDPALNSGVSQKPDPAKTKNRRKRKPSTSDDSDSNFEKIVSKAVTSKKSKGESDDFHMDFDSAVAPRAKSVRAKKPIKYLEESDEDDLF

SMILES | IC50 (KB) | IC50 (Vero; [4]) | also measured
COc1cccc2c1C(=O)c1c(O)c3c(c(O)c1C2=O)C[C@@](O)(C(=O)CO)C[C@@H]3O[C@H]1C[C@H](N)[C@H](O)[C@H](C)O1 [DOXORUBICIN] | 0.96 µM | – | –
CCCCCCC(=O)OCC(C)(C)CC1=C(O)C(=O)c2ccccc2C1=O | 14.4 µM | – | –
CCCCCCCCCCCCCC(=O)NCC(C)(C)CC1=C(O)C(=O)c2ccccc2C1=O | 25.1 µM | 9.81 µM | –
CCCC(C)C(=O)OCC(C)(C)CC1=C(O)C(=O)c2ccccc2C1=O (configuration not stated) | 1.76 µM | – | inhibition [1]: Active
CCCCCCC(=O)NCC(C)(C)CC1=C(O)C(=O)c2ccccc2C1=O | 28.2 µM | 24.8 µM | –
CCCCCCC(C)C(=O)NCC(C)(C)CC1=C(O)C(=O)c2ccccc2C1=O (configuration not stated) | 23.7 µM | 15.5 µM | –
CCCCCCCCC(=O)NCC(C)(C)CC1=C(O)C(=O)c2ccccc2C1=O | 19.7 µM | 16.7 µM | –
CC(C)C(=O)NCC(C)(C)CC1=C(O)C(=O)c2ccccc2C1=O | 94.6 µM | – | IC50 (Vero; vero): Non-toxic
CCCCCCCCCC(=O)NCC(C)(C)CC1=C(O)C(=O)c2ccccc2C1=O | 18.5 µM | 15 µM | –
CCCCCCCC(=O)OCC(C)(C)CC1=C(O)C(=O)c2ccccc2C1=O | 38.3 µM | – | –
CCCCCC(=O)NCC(C)(C)CC1=C(O)C(=O)c2ccccc2C1=O | 40.2 µM | 46.6 µM | –
CCC(C)C(=O)NCC(C)(C)CC1=C(O)C(=O)c2ccccc2C1=O (configuration not stated) | 102 µM | – | IC50 (Vero; vero): Non-toxic
CCCCCCCCCC(=O)OCC(C)(C)CC1=C(O)C(=O)c2ccccc2C1=O | 55.5 µM | – | –
CCCCCCCCCCCCCCCCCC(=O)OCC(C)(C)CC1=C(O)C(=O)c2ccccc2C1=O | 76.7 µM | – | –
CCCCCCCCCCCC(=O)OCC(C)(C)CC1=C(O)C(=O)c2ccccc2C1=O | 35.7 µM | – | –
CCCCC(=O)OCC(C)(C)CC1=C(O)C(=O)c2ccccc2C1=O | 27.8 µM | – | –

SMILES | IC50 (KB) | IC50 (Vero; [4]) | also measured
CCCCCCCCCCCCCCCCCC(=O)NCC(C)(C)CC1=C(O)C(=O)c2ccccc2C1=O | 6.35 µM | 5.76 µM | –
CCC(C)C(=O)OCC(C)(C)CC1=C(O)C(=O)c2ccccc2C1=O (configuration not stated) | 4.65 µM | – | –
CCCCCCCCCCCCCCCC(=O)NCC(C)(C)CC1=C(O)C(=O)c2ccccc2C1=O | 5.12 µM | 5.6 µM | inhibition [2]: inactive; inhibition [3]: Active; inhibition [1]: Active
CCCC(=O)OCC(C)(C)CC1=C(O)C(=O)c2ccccc2C1=O | 43 µM | – | –
CCCCCC(=O)OCC(C)(C)CC1=C(O)C(=O)c2ccccc2C1=O | 41 µM | – | –
CCCCCCCCC(=O)OCC(C)(C)CC1=C(O)C(=O)c2ccccc2C1=O | 38.7 µM | – | –
CCCC(C)C(=O)NCC(C)(C)CC1=C(O)C(=O)c2ccccc2C1=O (configuration not stated) | 47.1 µM | 48.1 µM | inhibition [1]: Active
CCCCCCCC(=O)NCC(C)(C)CC1=C(O)C(=O)c2ccccc2C1=O | 24.6 µM | 18.4 µM | –
CCCCCCCCCCCCCCCC(=O)OCC(C)(C)CC1=C(O)C(=O)c2ccccc2C1=O | 27.1 µM | – | inhibition [1]: Active
CCCCCCCCCCCC(=O)NCC(C)(C)CC1=C(O)C(=O)c2ccccc2C1=O | 12.8 µM | 13.9 µM | –
CCCCCCCCCCCCCC(=O)OCC(C)(C)CC1=C(O)C(=O)c2ccccc2C1=O | 51.4 µM | – | –
CCC(=O)OCC(C)(C)CC1=C(O)C(=O)c2ccccc2C1=O | 84.4 µM | – | –
CC(C)C(=O)OCC(C)(C)CC1=C(O)C(=O)c2ccccc2C1=O | 14.4 µM | – | –
CCCCCCCCCCC(=O)NCC(C)(C)CC1=C(O)C(=O)c2ccccc2C1=O | 17.6 µM | 14.9 µM | –
CCCCCCCCCCC(=O)OCC(C)(C)CC1=C(O)C(=O)c2ccccc2C1=O | 54.8 µM | – | –
CCCCCCC(C)C(=O)OCC(C)(C)CC1=C(O)C(=O)c2ccccc2C1=O (configuration not stated) | 16.8 µM | – | –
